Measured values from different studies.
CDK9 with cyclin T1: Cyclin-dependent kinase 9, with cyclin T1 (CDK9, Homo sapiens, UniProt P50750)
CDK9: Cyclin-dependent kinase 9 (CDK9, Homo sapiens, UniProt P50750)

Cn1cc(-c2cccc(N3CCc4c(sc5c4CC(C)(C)C5)C3=O)c2CO)cc(Nc2ccncn2)c1=O — inhibition (CDK9 with cyclin T1; enzyme activity, inhibitor; 1 µM): 11%
Nc1ncc(-c2nc(N3CCOCC3)nc(N3CCOCC3)n2)c(C(F)F)n1 — remaining binding (CDK9; binding, competition with immobilised ligand; 10 µM): 99%
Cc1nn(C)cc1-c1nc2c(N3CCN(Cc4ccc(Cl)cc4)CC3)c(Cl)cnc2[nH]1 — remaining binding (CDK9; binding, competition with immobilised ligand; 1 µM): 100%
COc1ncccc1-c1cnn2ccc(N3CCN(C(=O)OC(C)C)CC3)nc12 — remaining binding (CDK9; binding, competition with immobilised ligand; 1 µM): 93%
Cn1cncc1[C@](O)(COc1ccc(C#N)cc1-c1ccc(OC(F)(F)F)cc1)c1ccc(C#N)cc1 — remaining binding (CDK9; cell-free assay, competition with immobilised ligand; 1 µM): 100%
O=c1[nH]c2ccccc2n1C1CCN(Cc2ccc(-c3[nH]c4cc5ncnc5cc4nc3-c3ccccc3)cc2)CC1 — remaining signal (Cyclin-dependent kinase 9, with cyclin K (CDK9, Homo sapiens, UniProt P50750); cell-free assay; 0.5 µM): 108%
N#CC1(c2ccccn2)CCN(Cc2cc(C(=O)O)c(=O)n3ccccc23)CC1 — remaining binding (CDK9; cell-free assay, competition with immobilised ligand; 1 µM): 99%
C#Cc1n[nH]c2c(-c3cn(C(C)c4ccccn4)c(=O)[nH]c3=O)cc(F)cc12 (centres unmarked) — inhibition (CDK9 with cyclin T1; enzyme activity, inhibitor; 1 µM): 20.9%
